FN deposition inh = inhibitors of fibronectin matrix deposition, primary screen, AH1F cells, Alexa488-fibronectin fluorescence, plate reader; 0.086% of 350,000 active; inhibition, % at 12.6 µM; AH1F fibroblasts, overnight;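 active = mean inhibition across replicates of 30% or more, regardless of how many single replicates reach that level; inconclusive = mean under 30% yet at least half of replicates reach 30%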;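 also: positive control wells lacked labelled fibronectin entirely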
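Material: AH1F fibroblast monolayer depositing Alexa488-labelled fibronectin into matrix / Amount: 10000 AH1F cells per well / Signal: fluorescence 485/525 nm / Medium: DMEM, 2% serum / Compound: single dose, pinned / Incubation: 1 h cell adhesion before compound, then overnight fibronectin incubation / Reagent: Alexa488-FN, 24 nM final / Read-out: inhibition of fibronectin deposition signal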
Env fusion inh = inhibitors of HIV-1 Env-driven cell-cell fusion, primary screen, HeLa-JRFL effector, CEM21 target cells, luciferase; inhibition, % at 12.3 µM; 1.1% of 360,000 active;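 active = mean replicate inhibition score of at least 50 and every replicate individually at or above 50; inconclusive = only one of the two criteria met; inactive = mean below 50 and not all replicates reaching 50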;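 also: 0% = plate neutral controls and 100% = maraviroc near 300 nM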
PDI inh = inhibitors of human PDI, primary screen, biochemical, turbidity, single point, plate reader. Protein disulfide-isomerase (Homo sapiens), P07237. PDI insulin aggregation turbidity, A650, 90 min. inhibition, % at 10 µM. 0.052% of 350,000 active. AID 588391, 2011;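 active = mean inhibition across replicates of 30% or more, whatever share of single replicates reach that level; inconclusive = mean inhibition below 30% while every single replicate reaches 30%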
Target sequence (P07237 whole entry, looked up): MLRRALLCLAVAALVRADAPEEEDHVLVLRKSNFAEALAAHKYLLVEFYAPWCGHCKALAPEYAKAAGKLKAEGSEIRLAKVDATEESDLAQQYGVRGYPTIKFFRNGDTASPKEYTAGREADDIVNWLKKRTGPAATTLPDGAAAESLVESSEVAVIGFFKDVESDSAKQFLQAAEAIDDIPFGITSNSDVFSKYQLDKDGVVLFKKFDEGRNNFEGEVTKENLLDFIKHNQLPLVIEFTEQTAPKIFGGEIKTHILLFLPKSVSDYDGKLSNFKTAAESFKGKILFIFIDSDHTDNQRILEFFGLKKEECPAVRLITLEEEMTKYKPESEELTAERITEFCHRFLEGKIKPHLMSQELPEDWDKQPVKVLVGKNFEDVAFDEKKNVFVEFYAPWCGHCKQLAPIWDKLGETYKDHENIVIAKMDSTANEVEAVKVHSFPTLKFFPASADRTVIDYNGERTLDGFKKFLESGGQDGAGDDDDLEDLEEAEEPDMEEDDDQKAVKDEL
ERp5 block = inhibitors of ERp5-driven insulin aggregation, primary screen, biochemical, turbidity, absorbance 650 nm, single point | inhibition, % at 9.99 µM | Protein disulfide-isomerase A6 (Homo sapiens), Q15084 | AID 651711, 2012 | 90 min | 0.05% of 350,000 active;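 active = mean replicate inhibition above about 25%, with every replicate also reaching it, limit read from the data, passing the limit was not always enough; inconclusive = only one of those two criteria met; inactive = neither criterion met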
Ecoli rRNA inh = reduced GFP signal of wild-type E. coli, primary screen, bacterial rRNA inhibitor project, GFP/RFP fluorescence, OD600, single point | E. coli WT GFP vs humanized-ribosome RFP mutants, 24 h; active compounds read low; DMSO median 0, no signal -100 | GFP signal change (wild-type ribosome), % (no concentration beside the values) | 1.6% of 350,000 active;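 active = significant combined selectivity score with lowered wild-type GFP, culture density cut under 30%, mutant RFP and density less affected; inactive = any of these conditions unmet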
PvdQ acylase = P. aeruginosa PvdQ acylase inhibitors, primary screen, biochemical, fluorescence, plate reader and imaging, single point; PvdQ acylase [Pseudomonas aeruginosa LESB58]; AID 488965, 2010; purified PvdQ acylase; inhibition, % at 10 µM; 0.063% of 340,000 active; in the data active = inhibition above about 30%, passing the limit was not always enough; inconclusive = no clear call, values can overlap the other calls;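 also: 0% = vehicle neutral wells and 100% = reference inhibitor wells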
* hit, by the source's call; ? = inconclusive; · = not tested or not shown; + = active, no number; ! = a repeat was not active; [ ] = another dose, or the depositor's remark. A selection: hits, their analogues and other compounds. The true share with any hit is near 2.2%.

SMILES	FN deposition inh	Env fusion inh	PDI inh	ERp5 block	Ecoli rRNA inh	PvdQ acylase
O=c1[nH]c(/C=C/c2ccccc2Cl)c([N+](=O)[O-])c(=O)[nH]1	-2.2	7.1	1.6	3.7	-24.5	-9.5
CN1CCN(c2ccccc2NC(=O)C(Cc2ccccc2)n2cccc2)CC1 (configuration not stated)	1.9	77.5*	·	2.6	0.2	-15.9
COc1ccc(C(=O)c2cc3ccc(O)cc3oc2=O)cc1	·	·	12.0	8.8	-17.6*	17.0
Nc1ccc(Sc2nc3ccccc3[nH]2)cc1	-1.5	7.1	-0.8	-8.1	-21.8*	0.6
C[C@@H]1CN([C@H](C)CO)C(=O)Cc2cc(NS(=O)(=O)c3cn(C)cn3)ccc2O[C@H]1CN(C)Cc1ccncc1	·	·	·	0.4	1.1	·
C[C@H]1CN([C@@H](C)CO)C(=O)c2cc(NC(=O)CCC(F)(F)F)ccc2O[C@@H]1CN(C)Cc1ccccc1	·	-6.2[16.7 µM]	·	-4.3	0.9	·
O=C(N/N=C/c1cc(Br)c(O)c(Br)c1O)c1ccc2c(c1)OCCO2	13.3	0.6	-0.1	-1.8	-19.2*	2.2
Cc1cc(N2CCN(c3cccc(C(F)(F)F)c3)CC2)n2ncnc2n1	·	·	-4.6	·	·	-10.3
COc1ccc(OC)c(/C=N/NC(=O)c2[nH]ncc2Br)c1	9.4	-2.7	4.8	-3.1	10.8	·
C[C@H](CO)N1C[C@H](C)[C@H](CN(C)S(=O)(=O)c2ccc(F)cc2)Oc2ccc(NC(=O)c3ccncc3)cc2CC1=O	-10.3	·	·	0.3	-4.0	·
COc1cc([N+](=O)[O-])cc(/C=N\NC(=O)C2COc3ccccc3O2)c1O (configuration not stated)	-0.3	0.3	-6.7	-7.9	-20.4*	0.2
CN1c2ccc(-c3ccccc3)cc2[C@@H]2[C@@H](CCN2C(=O)CN2CCOCC2)[C@@H]1CO	30.0*	·	·	5.6	2.4	·
Cc1noc(C)c1NC(=O)N(C)C[C@@H]1Oc2ccc(NC(=O)c3ccncc3)cc2C(=O)N([C@@H](C)CO)C[C@@H]1C	·	·	·	-5.1	4.8	·
COc1ccc(NC(=O)N(C)[C@H]2C[C@H]3c4[nH]c5ccc(-c6cccc(C)c6)cc5c4CCN3C[C@H]2[C@H](C)O)cc1	·	·	-1.2	·	·	·
CCC(=O)N1[C@H](CO)[C@@H]2c3ccccc3N(C(=O)c3cccc(OC)c3)C[C@@H]21	·	·	·	·	5.7	·
CC(=O)c1ccc(N(C(=O)Cc2c[nH]c3ccccc23)C(C(=O)NC2CCCCC2)c2cccs2)cc1 (configuration not stated)	-5.6	-52.0	6.6	·	·	-7.5
CO[C@@H]1CN(C)C(=O)c2ccc(NC(=O)C3CC3)cc2OC[C@H](C)N(C(=O)c2cnccn2)C[C@H]1C	13.1	4.9[16.7 µM]	·	-0.8	1.2	·
CC1=CC(=O)[C@@H](O)[C@@H](c2ccccc2Br)N1C	+	49.4	1.7	3.8	20.4	-5.3
Cc1cc(C(=O)N/N=C/c2cc(Br)cc(Br)c2OC(=O)c2cccc(F)c2)n[nH]1	-15.4	13.4	7.9	-3.3	-31.0*	-8.2
COc1cccc(S(=O)(=O)Nc2ccc3c(c2)C(=O)N(C)C[C@H](OC)[C@H](C)CN(Cc2ccccc2F)[C@@H](C)CO3)c1	-5.1	0.2	·	-5.5	-18.4*!	·
C=CCc1c(C)nc2c(C)cccc2c1SC(=N)N	-12.7	29.7	-0.1	-2.1	-22.5*	25.8
COc1cccc(/C=N/NC(=O)CNC(=O)COc2cccc(C)c2)c1O	20.4	4.0	1.9	-2.2	7.2	-4.8
COc1ccccc1NC(=O)Oc1ccc(C(C)=O)cc1	-20.8	58.6*	5.1	·	·	-15.5
C=CCNc1nc(-c2c(C)nc3sccn23)cs1	1.0	-109.9	4.4	·	·	-13.3
COCC(=O)N1CC(=O)N2[C@H](CO)[C@@H](c3ccc(-c4cccnc4)cc3)[C@H]2C1	·	·	·	18.4	2.7	·

Screens as filed in PubChem BioAssay.
